Measurements of several laboratories.
Compare with care: the assays were run in different laboratories.
Target: Serine/threonine-protein kinase 17A (STK17A, Homo sapiens, UniProt Q9UEE5)
Sequence (Q9UEE5 1-414, as in one of the studies): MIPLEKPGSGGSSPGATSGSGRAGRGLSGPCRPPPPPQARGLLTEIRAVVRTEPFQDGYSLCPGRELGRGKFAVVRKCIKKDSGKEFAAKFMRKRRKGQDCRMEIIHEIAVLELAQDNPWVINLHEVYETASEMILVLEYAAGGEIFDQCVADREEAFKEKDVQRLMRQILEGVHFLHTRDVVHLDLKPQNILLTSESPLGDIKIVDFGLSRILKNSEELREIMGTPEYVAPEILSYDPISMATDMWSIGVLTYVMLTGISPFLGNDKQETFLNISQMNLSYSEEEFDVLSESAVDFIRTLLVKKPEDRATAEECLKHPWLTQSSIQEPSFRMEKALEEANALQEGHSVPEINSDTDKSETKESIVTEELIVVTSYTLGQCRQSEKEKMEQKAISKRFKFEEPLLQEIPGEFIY

Compound	test	setting	remaining binding [%]
O=S(=O)(NC1CCC(c2cc(F)ccc2F)(S(=O)(=O)c2ccc(Cl)cc2)CC1)C(F)(F)F (stereo not shown)	cell-free assay, competition with immobilised ligand	1 µM	86
CCN1CCN(Cc2ccc(C(=O)Nc3ccc(C)c(Oc4ccc5c(c4)CC(=O)N5)c3)cc2C(F)(F)F)CC1	binding, competition with immobilised ligand	1 µM	100
CN(c1nccc(-c2cnn3ncccc23)n1)C1CC1	binding	1 µM	100
CC1=C(C#N)[C@@H](c2ccc3[nH]nc(C)c3c2)C(C#N)=C(c2ccc(Cl)cc2)N1	cell-free assay, competition with immobilised ligand	1 µM	100
O=C(NCCCN1CCOCC1)c1ccc(Nc2nccc(-c3cc4ccccc4s3)n2)cc1	binding, competition with immobilised ligand	1 µM	0
C=CC(=O)N1CCC(C(=O)NCC(=O)N2CCN(c3nc(-c4cnc(N)nc4C(F)F)nc(N4CCOCC4)n3)CC2)CC1	binding, competition with immobilised ligand	1 µM	100
C[C@@H](c1ccc(-n2cnc3c(N)ncnc32)cc1)N1CCc2nn(C)c(Cc3ccccc3)c2C1=O	binding, competition with immobilised ligand	0.1 µM	91
Cn1nc(C(=O)NCc2ccc(C(=O)O)cc2)cc1-c1ccc2[nH]ccc2c1	cell-free assay, competition with immobilised ligand	0.1 µM	92
O=C(c1ccc(Nc2nccc(-c3cc4ccccc4s3)n2)cc1)N1CCC(N2CCCC2)CC1	binding, competition with immobilised ligand	1 µM	0.3
N[C@@H]1CCN(c2nccc(-c3cnn4ncccc34)n2)C1	binding	1 µM	100
COc1cnc(Nc2cccc(S(N)(=O)=O)c2)nc1N1CCN(c2ccccc2)C(=O)C1	binding, competition with immobilised ligand	1 µM	98
COc1ncc2cc3ccccc3nc2c1C#N	cell-free assay, competition with immobilised ligand	5 µM	100
COc1ccc2c(O[C@@H]3C[C@H]4C(=O)N[C@]5(C(=O)O)CC5/C=C\CCCCC[C@H](NC(=O)OC5CCCC5)C(=O)N4C3)cc(-c3csc(NC(=O)C(C)C)n3)nc2c1C (stereo partly shown)	cell-free assay, competition with immobilised ligand	1 µM	99
c1cnn2ncc(-c3ccnc(N4CCC45COC5)n3)c2c1	binding	1 µM	100
c1ccc(N2CCN(Cc3nc4ccccc4[nH]3)CC2)nc1	cell-free assay, competition with immobilised ligand	1 µM	100
c1cncc(-c2cccc(Nc3nccc(NC4CCCCC4)n3)c2)c1	binding, competition with immobilised ligand	10 µM	47
CN(C)c1nccc(-c2cnc3ncccn23)n1	binding	1 µM	100
CNC(=O)Nc1ccc2c(c1)CC[C@@]21OC(=O)N(CC(=O)N(Cc2ccc(F)cc2)[C@@H](C)C(F)(F)F)C1=O	cell-free assay, competition with immobilised ligand	1 µM	100
C[C@H]1CCN(c2nccc(-c3cnn4ncccc34)n2)C1	binding	1 µM	13
O=C(c1ccc(Nc2ncc(Cl)c(-c3ccc(Cl)s3)n2)cc1)N1CCC(N2CCCC2)CC1	binding, competition with immobilised ligand	1 µM	0.8
CN(C)c1ncc(F)c(-c2cnn3ncccc23)n1	binding	1 µM	95
O=C(NCC1CCOCC1)c1n[nH]cc1NC(=O)c1c(F)cccc1F	binding, competition with immobilised ligand	1 µM	94
